Measurements from paper PMC3786204 (Journal of immunology (Baltimore, Md. : 1950), 2013).

Tests used:
Type in all cases: cell-based, human
[1] = test system: DENV3 specific CTL; assay: Surface CD8 expression on DENV3 epitope specific CTL; conditions: CTL primed against DENV3 NS3 399–407 KLNDWDFVV
Procedure, shortened: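 CD8+ T cells were negatively selected from HIV-1-seronegative HLA-A*0201 donors and plated at 7.5×10^5/well. They were primed with DENV3 epitope-pulsed αDC1 (7.5×10^4/well) plus γ-irradiated J558-CD40L cells (5×10^4/well). rhIL-2 (50 IU/ml), rhIL-7 (10 ng/ml) and rhIL-15 (1 ng/ml) were added at day 4. CTL were tested against serotype-variant peptides, with CD8 read by flow cytometry.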

[2] = test system: Gag77–85 reactive CTL from HIV-1 positive donor; assay: Surface CD8 expression on memory CTL expanded from HIV-1 positive donor PBMC; conditions: CTL expanded from PBMC 6 months post seroconversion
[3] = test system: HIV-1 p24 Gag151–159 specific CTL; assay: Surface CD8 expression on peptide reactive CTL; conditions: TLN9-specific CTL, gated on IFN-γ producing cells; CTL lines from 5 donors
Procedure, shortened: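 CTL lines were primed in vitro from 5 HIV-1-naïve donors and maintained with IL-2 (200 IU/ml) and IL-7 (10 ng/ml). They were restimulated with peptide variants and assessed by intracellular cytokine staining with anti-CD28/CD49d and Golgistop/Golgiplug. CD8 MFI was read on IFN-γ-producing cells by multiparameter flow cytometry. Statistics used one-way ANOVA with Tukey post hoc test.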

[4] = test system: autologous pre-activated CD4+ T cells; assay: CTL cytotoxicity against peptide-pulsed CD4+ T cell targets; conditions: targets pulsed with 1 μg/mL peptide, 18h co-culture
Procedure, shortened: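 Targets: PBMC activated 5 days with PHA (1μg/ml) and rIL-2 (100 IU/ml), then CD4+ cells negatively selected, pulsed 1 h with 1μg/mL peptide and washed. Co-cultured with CTL 18h at 37°C at CTL:target 3:1, 1:1, 0.3:1 and 0:1. Stained for CD4/CD8, fixed/permeabilized, 7-AAD 20 min at 37°C. Linear 7-AAD on singlet CD4+ events scored G1, S/G2 and sub-G1 fractions. 4 experiments.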

[5] = test system: autologous iDC; assay: 4 h 51Cr-release cytotoxicity assay; conditions: 1 μg/ml peptide, TLN9-specific CTL
Procedure, shortened: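 Targets were autologous iDC, generated by culturing monocytes 5–7 days in IMDM with 10% FBS, GM-CSF and IL-4 (both 1000 IU/ml), then peptide-pulsed. Effectors were CTL primed in vitro from CD8+ T cells of HIV-1-seronegative HLA-A*0201 donors, using peptide-pulsed αDC1. Lysis was read by standard 4 h 51Cr release.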

[6] = test system: iDC; assay: Microscopy of iDC:CTL co-cultures; conditions: 24 h co-culture, light microscopy
Procedure, shortened: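 CTL (2×10^5 cells/well) were added to day-5 autologous iDC cultures with 1 μg/ml irrelevant, priming or variant 9mer peptide. Co-cultures were examined by light microscopy after 24h. For SEM, cells grew on glass coverslips removed at 24h, fixed in 2.5% glutaraldehyde in PBS and post-fixed in 1% aqueous osmium tetroxide.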

[7] = test system: autologous iDC; assay: Flow cytometry viability and recovery of iDC in CTL:DC co-cultures; conditions: CTL and iDC co-culture, 6h, 3:1 CTL:DC
Procedure, shortened: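 CTL were added to day-5 autologous iDC for 6h at 3:1 (CTL:DC). Cultures had no peptide, irrelevant control, priming or variant peptide; titration used decreasing cognate peptide down to .001 μg/ml. Cell loss came from recovered cell-type ratios gated by light scatter and CD3 (T cells) or CD86 (DC). Viability of DC-gated events used LIVE/DEAD Aqua. Three experiments, ± standard error.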

[8] = test system: DC; assay: DC maturation, surface CD86 by flow cytometry; conditions: 48h; for Effect on CTL-induced DC maturation (CD86 enhancement): PLN9 expressing DC + CTL, sTNF-R1 0.1 μg/ml, sIFNγ-R1 1 μg/ml
Procedure, shortened: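 Day 5 autologous immature DC were co-cultured for 48h with TLN9-specific CTL (2×10^5 cells/well) plus variant peptide PLN9 (1 μg/ml), with or without blockers sTNF-RI (0.1 μg/ml) or IFNγ-R1 (1 μg/ml). Controls were TNF-α (50 ng/ml)-matured DC and peptide-exposed DC without CTL. DC surface CD86 was measured by flow cytometry.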

[9] = test system: DC; assay: DC IL-12p70 producing capacity after CD40L stimulation; conditions: exogenous TNF-α 50 ng/ml, 48h, then CD40L stimulation

KLTDWDFVV
CD8 expression on reactive CTL [1]: CD8 expression was maintained

RTNDWDFVV
CD8 expression on reactive CTL [1]: CD8 expression was maintained

KLNDWDFVV [reference compound]
CD8 expression on reactive CTL [1]: down-regulation of CD8

SLFNTVATL
CD8 expression on reactive CTL [2]: down-regulation occurred

PLNAWVKVV [PLN9]
Surface expression of CD8 on peptide reactive CTL [3]: maintained
Killing of peptide-labeled CD4+ T cell targets by TLN9-specific CTL [4]: not effectively killed
CTL lytic activity against peptide-labeled iDC [5]: dramatically reduced
DC morphology / survival in co-culture with CTL [6]: pronounced webbed network of long cellular extensions

TLNAWVKVV [TLN9]
Surface expression of CD8 on peptide reactive CTL [3]: decreased
CTL lytic activity against peptide-labeled iDC [5]: showed lytic activity
Peptide concentration at which a substantial drop in killing occurs [7]: .001 µg/mL
DC morphology / survival in co-culture with CTL [6]: failed to survive

TNF-α
CD86 expression of DC matured with the factor ([8]; exogenous TNF-α 50 ng/ml): high levels of CD86
IL-12p70 producing ability of DC matured with the factor [9]: curtailed

B1: sIFNγ-rec1: soluble IFN-γ receptor 1, IFN-γ blocker (protein, UniProt P15260 18-245, looked up)
extracellular domain: EMGTADLGPSSVPTPTNVTIESYNMNPIVYWEYQIMPQVPVFTVEVKNYGVKNSEWIDACINISHHYCNISDHVGDPSNSLWVRVKARVGQKESAYAKSEEFAVCRDGKIGPPKLDIRKEEKQIMIDIFHPSVFVNGDEQEVDYDPETTCYIRVYNVYVRMNGSEIQYKILTQKEDDCDEIQCQLAIPVSSLNSQYCVSAEGVLHVWGVTTEKSKEVCITIFNSSIKG
modifications: extracellular domain
Effect on CTL-induced DC maturation (CD86 enhancement) [8]: did not inhibit

B2: sTNF-rec1: Human soluble TNF receptor I, TNF-α blocker (protein, UniProt P19438 30-211, looked up)
extracellular domain: LVPHLGDREKRDSVCPQGKYIHPQNNSICCTKCHKGTYLYNDCPGPGQDTDCRECESGSFTASENHLRHCLSCSKCRKEMGQVEISSCTVDRDTVCGCRKNQYRHYWSENLFQCFNCSLCLNGTVHLSCQEKQNTVCTCHAGFFLRENECVSCSNCKKSLECTKLCLPQIENVKGTEDSGTT
modifications: extracellular domain
Effect on CTL-induced DC maturation (CD86 enhancement) [8]: partially reduced
